# Measured values of several laboratories.
# Lines come from different studies, so protocols differ. pIC50: −log10 of the molar value.
# Organism: Nakaseomyces glabratus
SMILES,assay,system,conditions,endpoint,value
CCCCCN1CCNCC1,"microbial growth, broth dilution",ATCC2001,48 h,MIC,> 31.3 µg/mL
CCCCCCCCOc1c(OC)cc(NC(C)CCCNC(=O)C2CCCN2)c2nc(C(C)(C)C)ccc12 (centres unmarked),microbial growth,ATCC90030,,IC50,11 µg/mL
C[C@@H]1[C@H](O)[C@@H](C)/C=C/C=C/C=C/C=C/C=C/C=C/C=C/[C@H](O[C@@H]2O[C@H](C)[C@@H](O)[C@H](N)[C@@H]2O)C[C@@H]2O[C@](O)(C[C@@H](O)C[C@@H](O)[C@H](O)CC[C@@H](O)C[C@@H](O)CC(=O)O[C@H]1C)C[C@H](O)[C@H]2C(=O)O,microbial growth,ATCC90030,,pIC50,6.41
COc1ccc(-c2cc(OC)cc(C(C)C#Cc3c(C)nc(N)nc3N)c2)cc1 (centres unmarked),"microbial growth, resazurin",,,MIC,3.1 µg/mL
O=C(O)c1nc2ccccc2c(=O)n1Cc1cn(-c2cccc(Cl)c2)nn1,"microbial growth, broth dilution",ATCC90030,24 h,IC50,278 µg/mL
CCCCCOc1c(OC)cc(NC(C)CCCNC(=O)C(N)CCCNC(=N)N)c2nc(C(C)(C)C)ccc12 (centres unmarked),"microbial growth, broth dilution",ATCC90030,,MIC,20 µg/mL
CCOC(=O)c1nc2ccccc2c(=O)n1Cc1cn(-c2cccc(OC)c2)nn1,"microbial growth, broth dilution",ATCC90030,24 h,IC50,417 µg/mL
CN1CCN(CC(O)(Cn2cncn2)c2ccc(F)cc2F)CC1 (centres unmarked),"microbial growth, broth dilution",ATCC2001,48 h,MIC,31.3 µg/mL
CCOC(=O)c1nc2ccccc2c(=O)n1Cc1cn(-c2cccc([N+](=O)[O-])c2)nn1,"microbial growth, broth dilution",ATCC90030,24 h,IC50,354 µg/mL
C=CCCCCCCCCCCCC(O)CC(O)CO (centres unmarked),"microbial growth, broth dilution",ATCC90030,,IC50,> 200 µg/mL
CCCCCCOc1c(OC)cc(NC(C)CCCN)c2nc(C(C)(C)C)ccc12 (centres unmarked),microbial killing,ATCC90030,,MFC,20 µg/mL
CCOC(=O)c1nc2ccccc2c(=O)n1Cc1cn(-c2cccc(Cl)c2)nn1,"microbial growth, broth dilution",ATCC90030,24 h,IC50,58.2 µg/mL
CCCCCCOc1c(OC)cc(NC(C)CCCNC(=O)C(N)Cc2cnc[nH]2)c2nc(C(C)(C)C)ccc12 (centres unmarked),microbial growth,ATCC90030,,IC50,19.2 µg/mL
COc1cccc(-n2cc(Cn3c(C(=O)O)nc4ccccc4c3=O)nn2)c1,"microbial growth, broth dilution",ATCC90030,24 h,IC50,453 µg/mL
CCCCCCCCCCCCCCN1CCN(CC(O)(Cn2cncn2)c2ccc(F)cc2F)CC1 (centres unmarked),"microbial growth, broth dilution",ATCC2001,48 h,MIC,> 31.3 µg/mL
CCCCCOc1c(OC)cc(NC(C)CCCNC(=O)C(N)Cc2ccccc2)c2nc(C(C)(C)C)ccc12 (centres unmarked),microbial growth,ATCC90030,,IC50,10.9 µg/mL
CCCCCCCCCCCCN1CCNCC1,"microbial growth, broth dilution",ATCC2001,48 h,MIC,1.95 µg/mL
CCCCCCCCOc1c(OC)cc(NC(C)CCCN)c2nc(C(C)(C)C)ccc12 (centres unmarked),microbial growth,ATCC90030,,IC50,6.19 µg/mL
CC[C@H](C)C[C@H](C)CCCCCCCCC(=O)N[C@H]1C[C@@H](O)[C@@H](NCCN)NC(=O)[C@@H]2[C@@H](O)CCN2C(=O)[C@H]([C@H](O)CCN)NC(=O)[C@H]([C@H](O)[C@@H](O)c2ccc(O)cc2)NC(=O)[C@@H]2C[C@@H](O)CN2C(=O)[C@H]([C@@H](C)O)NC1=O,"microbial growth, broth dilution",ATCC2001,48 h,MIC,0.06 µg/mL
CCOC(=O)c1nc2ccccc2c(=O)n1Cc1cn(-c2ccccc2Cl)nn1,"microbial growth, broth dilution",ATCC90030,24 h,IC50,183 µg/mL
